The text below walks through data of PMC7316614 (ACS nano, 2020).

The test system of series [1] is HepG2 cells. Put plainly: Cell viability / cytotoxicity. The class given is cell-based. In outline:
(§1)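 HeLa and HepG2 grown in MEM with 10% (vol/vol) FBS and 0.5% (vol/vol) each penicillin and streptomycin, at 37 °C under 5% CO2. IC50 taken on the 2nd day of exposure to the test compound. Means ± SD from n > 3 independent experiments; significance by t-test.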

In series [2] the test system is HS-5 cells. The series is described as follows: Multidrug resistance. Particulars: normal cell line, Figure S5. Format: cell-based.
The test system of series [3] is HeLa cells. The series is described as follows: Cell viability / cytotoxicity. Format: cell-based. The following applies: Flag-(C16)2 alone, 48h. In outline:
as §1

Series [4] in a line: Critical micelle concentration. Particulars: Figure S6. Format: physicochemical.
The target of a further series is enterokinase (ENTK) (Homo sapiens, UniProt P98073). Put plainly: Enzymatic cleavage by ENTK. Format: biochemical. The following applies: Flag-(C16)2 at 200 μM (above CMC), Figure S7D.
Chain of enterokinase (ENTK) (P98073 whole entry, species assumed): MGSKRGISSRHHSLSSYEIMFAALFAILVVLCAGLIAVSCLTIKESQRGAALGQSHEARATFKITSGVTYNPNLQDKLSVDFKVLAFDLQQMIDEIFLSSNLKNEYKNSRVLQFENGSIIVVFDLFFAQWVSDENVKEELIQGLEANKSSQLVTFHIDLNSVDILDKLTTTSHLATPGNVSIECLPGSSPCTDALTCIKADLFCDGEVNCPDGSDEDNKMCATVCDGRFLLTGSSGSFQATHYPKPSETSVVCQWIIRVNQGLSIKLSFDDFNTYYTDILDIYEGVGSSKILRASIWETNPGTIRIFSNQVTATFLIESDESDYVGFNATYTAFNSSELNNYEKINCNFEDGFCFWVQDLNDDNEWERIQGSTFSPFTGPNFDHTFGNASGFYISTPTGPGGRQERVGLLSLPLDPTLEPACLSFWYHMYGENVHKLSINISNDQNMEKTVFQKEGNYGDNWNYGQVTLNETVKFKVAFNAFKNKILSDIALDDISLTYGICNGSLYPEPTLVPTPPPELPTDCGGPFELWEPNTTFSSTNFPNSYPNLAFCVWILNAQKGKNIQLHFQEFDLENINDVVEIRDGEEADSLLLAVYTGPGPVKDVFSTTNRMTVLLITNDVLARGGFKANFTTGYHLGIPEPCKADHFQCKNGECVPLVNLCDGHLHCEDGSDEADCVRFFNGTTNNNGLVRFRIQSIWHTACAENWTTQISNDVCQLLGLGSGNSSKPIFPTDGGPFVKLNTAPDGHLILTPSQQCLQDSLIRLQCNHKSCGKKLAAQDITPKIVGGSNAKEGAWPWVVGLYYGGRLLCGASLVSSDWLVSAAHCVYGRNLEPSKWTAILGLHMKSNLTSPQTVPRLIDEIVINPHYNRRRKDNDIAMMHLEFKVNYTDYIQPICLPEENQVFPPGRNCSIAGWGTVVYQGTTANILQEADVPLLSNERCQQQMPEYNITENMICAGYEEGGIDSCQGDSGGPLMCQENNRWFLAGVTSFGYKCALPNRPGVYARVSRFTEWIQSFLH
Series [5] concerns cytochrome c in HepG2 cells. The series is described as follows: Cytochrome c in cytosol, Western blot. Format: cell-based. Particulars: 100, 50, 25 μM, 48 h. The procedure, abridged: (§2)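 Cells were exposed to the test compound for 48 h (HepG2: 100, 50, 25 and 0 μM). The cytosol fraction was blotted for cytochrome c. Protein was quantified by Coomassie, and 20 μg per lane was run on SDS-PAGE and transferred to PVDF. Bands were quantified by densitometry. Data are means ± SD, n > 3, t-test.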
(In western blotting, separated proteins are transferred to a membrane and probed.)

The subject of series [6] is HS-5 cells. The series is described as follows: Cell viability / cytotoxicity. The class given is cell-based.
Series [7] deals with HepG2 cells. Put plainly: Mitochondrial membrane potential by Rhodamine 123. Format: cell-based. The following applies: 50 μM, 48 h.
Series [8] relates to cytochrome c in HeLa cells. The series is described as follows: Cytochrome c in cytosol, Western blot. Particulars: different concentration, Figure S17. Format: cell-based. In outline:
as §2

Series [9] relates to HeLa cells. Put plainly: Mitochondrial membrane potential by Rhodamine 123. The class given is cell-based. Particulars: 48h, Rhodamine 123, Figure S15.
The next series concerns AML12 cells. The series is described as follows: Cell viability / cytotoxicity. The class given is cell-based.
The next series in a line: Drug loading efficiency. The class given is physicochemical. Particulars: determined from the LE%.
Series [10] deals with HepG2 cells. Put plainly: Mitochondrial accumulation, fluorescence imaging with MitoTracker. The class given is cell-based. The following applies: Flag-(C16)2, 48h.
The nature of the next series: Self-assembly. Format: physicochemical. Particulars: 50 μM.
Series [11] in a line: Solubility of the enzymatic product. The class given is physicochemical. Particulars: direct suspension of the enzymatic product.

Peptide text beside a SMILES is read from it.

Take `O=C(N[C@H](CO)[C@H](O)c1ccc([N+](=O)[O-])cc1)C(Cl)Cl` [CLRP, chloramphenicol, reference compound]: in the series on HepG2 cells [1] (free CLRP alone, Figure 2A), the “cell viability, HepG2” value is on record as “hardly suppresses the viability”. Besides, the “change of MDR, HS-5” value with HS-5 cells [2] was “Neither CLRP nor CLRP mixed with Flag-(C16)2 significantly change the MDR”.

Regarding `CCCCCCCCCCCCCCCCNC(=O)CC[C@H](NC(=O)CNC(=O)[C@H](CCCCN)NC(=O)[C@H](CC(=O)O)NC(=O)[C@H](CC(=O)O)NC(=O)[C@H](CC(=O)O)NC(=O)[C@H](CC(=O)O)NC(=O)[C@H](CCCCN)NC(=O)[C@H](Cc1ccc(O)cc1)NC(=O)[C@@H](N)CC(=O)O)C(=O)NCCCCCCCCCCCCCCCC` [Flag-(C16)2] (HELM PEPTIDE1{D.Y.K.D.D.D.D.K.G.E.[CCCCCCCCCCCCCCCCN[*:1]]}|CHEM1{[CCCCCCCCCCCCCCCCN[*:1]]}$PEPTIDE1,CHEM1,10:R3-1:R1$$$V2.0), in the series on HeLa cells [3], the “cell viability, HeLa” value is on record as “decrease of cell viability”. In addition, the “critical micelle concentration (CMC)” value in series [4] was found to be 43 µM. Further, on enterokinase (ENTK), the “hydrolysis by ENTK” value is given as “hydrolyzes”. Besides, in [5], the “cytochrome c in the cytosol, HepG2” value was “increased cytochrome c”. In addition, in the series with HS-5 cells [6], the “cell death, HS-5” value is recorded as “hardly induces cell death”. In the series on HepG2 cells [7], the “mitochondrial membrane potential, HepG2” value was “reduced mitochondrial membrane potential”. In [8], the “cytochrome c in the cytosol, HeLa” value is “increased cytochrome c”. In the series on HeLa cells [9], the “mitochondrial membrane potential, HeLa” value is reported as “reduced mitochondrial membrane potential”. Further, the “cell death, AML12” value in the series with AML12 cells is listed as “hardly induces cell death”. In addition, the “encapsulation capacity (EC)” value in the series “Drug loading efficiency” is 66.7 μg CLRP in per mg Flag-(C16)2 micelles. The “cell viability, HepG2” value in the series on HepG2 cells [1] (Flag-(C16)2 alone, 48h) is given as “decrease of cell viability”. For the same compound, the “mitochondrial morphology, HepG2” value in the series on HepG2 cells [10] is given as “fragmental mitochondria”. In addition, in the series “Self-assembly” (ENTK, 24 h, 37 °C, static light scattering), the “self-assembly after adding ENTK” value is “larger micelle-like aggregates”. In “Self-assembly” (before ENTK), the self-assembly in solution entry is listed as “self-assembles into nanoparticles”.

Gly-Glu-(C16)2: in [11], the solubility result is “poor solubility”.
